According to ChEMBL document CHEMBL4177603 (Bioorg Med Chem Lett, 2017):

Tests used:
Rattus norvegicus = species: Rattus norvegicus; assay: Displacement of [3H]GABA from rat brain GABA transporter at 10 uM after 30 mins by scintillation counting method
[1] = target: Sodium-dependent serotonin transporter (Homo sapiens) (UniProt P31645); assay: Displacement of [3H]imipramine from recombinant human […] at 10 uM after 60 mins by scintillation counting method
[2] = Solubility of the compound in aqueous buffer at pH 5.5; format: physicochemical
[3] = target: Sodium channel protein type 4 subunit alpha (Homo sapiens, UniProt P35499); assay: Inhibition of human Nav1.4 expressed in HEK cells by patch clamp electrophysiology method; format: cell-based
Sequence of Sodium channel protein type 4 subunit alpha (P35499 whole entry): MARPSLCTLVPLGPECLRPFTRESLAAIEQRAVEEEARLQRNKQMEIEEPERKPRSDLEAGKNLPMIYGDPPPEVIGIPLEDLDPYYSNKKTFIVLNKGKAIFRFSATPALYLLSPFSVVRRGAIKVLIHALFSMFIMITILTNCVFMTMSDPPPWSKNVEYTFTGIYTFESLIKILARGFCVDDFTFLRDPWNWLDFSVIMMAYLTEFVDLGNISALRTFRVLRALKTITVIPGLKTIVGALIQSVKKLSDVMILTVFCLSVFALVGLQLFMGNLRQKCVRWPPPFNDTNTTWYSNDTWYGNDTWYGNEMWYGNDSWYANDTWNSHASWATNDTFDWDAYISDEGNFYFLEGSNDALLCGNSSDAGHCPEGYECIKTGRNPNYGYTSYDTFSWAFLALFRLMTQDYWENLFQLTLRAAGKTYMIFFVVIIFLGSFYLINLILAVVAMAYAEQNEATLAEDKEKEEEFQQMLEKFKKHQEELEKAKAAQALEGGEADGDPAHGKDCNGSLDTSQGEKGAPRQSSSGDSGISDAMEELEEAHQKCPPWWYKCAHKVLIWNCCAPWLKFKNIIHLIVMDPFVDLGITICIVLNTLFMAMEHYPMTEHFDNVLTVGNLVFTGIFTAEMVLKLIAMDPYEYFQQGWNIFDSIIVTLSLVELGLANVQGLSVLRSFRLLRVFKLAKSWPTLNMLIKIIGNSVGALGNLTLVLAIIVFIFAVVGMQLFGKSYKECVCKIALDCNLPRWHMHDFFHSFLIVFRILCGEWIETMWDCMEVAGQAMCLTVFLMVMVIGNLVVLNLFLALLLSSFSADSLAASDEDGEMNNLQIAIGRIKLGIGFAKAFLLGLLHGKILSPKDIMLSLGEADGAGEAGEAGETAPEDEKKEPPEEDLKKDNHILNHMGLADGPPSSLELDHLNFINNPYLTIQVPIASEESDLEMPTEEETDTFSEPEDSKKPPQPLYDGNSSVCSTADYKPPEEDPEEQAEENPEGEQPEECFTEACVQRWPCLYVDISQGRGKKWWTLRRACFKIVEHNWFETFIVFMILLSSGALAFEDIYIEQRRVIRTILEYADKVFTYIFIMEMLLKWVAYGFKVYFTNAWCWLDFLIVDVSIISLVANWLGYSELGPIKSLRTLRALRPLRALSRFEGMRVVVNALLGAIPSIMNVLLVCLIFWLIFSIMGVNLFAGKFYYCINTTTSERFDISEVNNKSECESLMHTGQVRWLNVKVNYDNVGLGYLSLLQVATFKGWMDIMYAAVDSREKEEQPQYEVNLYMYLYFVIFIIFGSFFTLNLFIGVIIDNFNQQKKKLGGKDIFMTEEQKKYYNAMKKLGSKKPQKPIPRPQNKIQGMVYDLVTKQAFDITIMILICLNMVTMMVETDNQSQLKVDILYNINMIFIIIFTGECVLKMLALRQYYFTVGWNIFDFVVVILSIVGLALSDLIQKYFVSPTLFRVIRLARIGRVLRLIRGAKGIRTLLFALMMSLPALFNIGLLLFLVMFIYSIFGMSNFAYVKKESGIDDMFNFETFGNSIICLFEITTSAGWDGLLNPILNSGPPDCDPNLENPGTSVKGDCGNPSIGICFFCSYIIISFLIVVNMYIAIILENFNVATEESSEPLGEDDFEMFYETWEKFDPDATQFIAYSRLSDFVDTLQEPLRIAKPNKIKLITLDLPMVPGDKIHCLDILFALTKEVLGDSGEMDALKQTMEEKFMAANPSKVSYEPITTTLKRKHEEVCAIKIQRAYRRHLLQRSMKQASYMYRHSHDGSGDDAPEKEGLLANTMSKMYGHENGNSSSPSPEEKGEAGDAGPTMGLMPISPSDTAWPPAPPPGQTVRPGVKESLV

[4] = target: Sodium channel protein type 10 subunit alpha (Homo sapiens, UniProt Q9Y5Y9); assay: Inhibition of human Nav1.8 expressed in HEK cells by automated patchXpress electrophysiology method; format: cell-based
[5] = Volume of distribution at steady state in dog at 0.3 mg/kg, iv via infusion for 0.5 hrs; format: ADME, organism-based, Canis lupus familiaris; settings: in vivo, read-out: Vdss
[6] = Renal clearance in dog at 0.3 mg/kg, iv via infusion for 0.5 hrs; format: ADME, organism-based, Canis lupus familiaris, Kidney; settings: in vivo
[7] = Primary phase half-life in dog at 0.3 mg/kg, iv via infusion for 0.5 hrs; format: ADME, organism-based, Canis lupus familiaris; settings: in vivo, read-out: alphat1/2 (converted)
Procedure, shortened: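 Dog IV pharmacokinetics, with half-life reported as two values: α (initial phase) and β (terminal phase) of the disposition profile.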

[8] = Clearance in bile duct cannulated rat at 0.3 mg/kg, iv via infusion for 1 hr; format: ADME, organism-based; settings: in vivo
Procedure, shortened: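 Plasma clearance was taken from a study in bile duct cannulated rats.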

Cytochrome P450 2C9 = Cytochrome P450 2C9 (Homo sapiens, UniProt P11712); assay: Inhibition of CYP2C9 (unknown origin); format: ADME
Sequence of Cytochrome P450 2C9 (P11712 whole entry): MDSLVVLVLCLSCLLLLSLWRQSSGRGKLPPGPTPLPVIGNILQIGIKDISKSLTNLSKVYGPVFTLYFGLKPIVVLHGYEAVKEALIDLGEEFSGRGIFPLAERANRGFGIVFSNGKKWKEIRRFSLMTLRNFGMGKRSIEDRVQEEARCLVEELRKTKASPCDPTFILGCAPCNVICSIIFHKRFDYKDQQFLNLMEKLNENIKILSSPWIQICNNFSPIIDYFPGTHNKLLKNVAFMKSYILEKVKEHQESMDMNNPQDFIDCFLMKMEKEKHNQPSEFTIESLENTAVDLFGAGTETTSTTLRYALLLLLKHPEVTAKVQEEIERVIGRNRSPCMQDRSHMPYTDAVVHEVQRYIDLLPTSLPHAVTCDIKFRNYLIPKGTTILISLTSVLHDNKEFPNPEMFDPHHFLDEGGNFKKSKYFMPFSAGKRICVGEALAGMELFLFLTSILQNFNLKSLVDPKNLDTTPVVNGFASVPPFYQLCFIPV

Cytochrome P450 1A2 = Cytochrome P450 1A2 (Homo sapiens, UniProt P05177); assay: Inhibition of CYP1A2 (unknown origin); format: ADME
Cytochrome P450 3A4 = Cytochrome P450 3A4 (Homo sapiens, UniProt P08684); assay: Inhibition of CYP3A4 (unknown origin); format: ADME
Sequence of Cytochrome P450 3A4 (P08684 whole entry): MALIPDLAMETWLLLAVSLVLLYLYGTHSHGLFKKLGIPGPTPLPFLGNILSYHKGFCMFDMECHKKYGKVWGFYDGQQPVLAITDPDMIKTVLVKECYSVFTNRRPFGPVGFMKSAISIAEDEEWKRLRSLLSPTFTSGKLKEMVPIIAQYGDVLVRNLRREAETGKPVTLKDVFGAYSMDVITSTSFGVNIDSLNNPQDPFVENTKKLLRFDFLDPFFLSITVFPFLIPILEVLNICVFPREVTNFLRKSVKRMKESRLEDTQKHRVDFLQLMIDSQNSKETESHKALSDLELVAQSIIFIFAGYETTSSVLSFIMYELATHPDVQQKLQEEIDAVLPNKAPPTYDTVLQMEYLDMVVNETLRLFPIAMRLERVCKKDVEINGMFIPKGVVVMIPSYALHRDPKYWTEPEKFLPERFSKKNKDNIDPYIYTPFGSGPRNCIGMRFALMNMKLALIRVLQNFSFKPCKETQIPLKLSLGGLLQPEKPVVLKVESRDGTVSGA

[9] = Protein binding in dog plasma assessed as fraction unbound; format: ADME, cell-free, Canis lupus familiaris
[10] = Intrinsic clearance in mouse hepatocytes assessed per million cells; format: ADME, cell-based, Hepatocyte; settings: read-out: CLH
[11] = Intrinsic clearance in rat hepatocytes assessed per million cells; format: ADME, cell-based, Hepatocyte; settings: read-out: CLH
[12] = Intrinsic clearance in dog liver microsomes; format: ADME, Canis lupus familiaris, microsome; settings: read-out: CLH
[13] = target: Sodium channel protein type 8 subunit alpha (Rattus norvegicus, UniProt O88420); assay: Inhibition of rat Nav1.6 expressed in HEK cells by patch clamp electrophysiology method; format: cell-based
[14] = target: Sodium channel protein type 11 subunit alpha (Homo sapiens, UniProt Q9UI33); assay: Inhibition of human Nav1.9 expressed in HEK cells by automated patchXpress electrophysiology method; format: cell-based
[15] = Inhibition of dog Nav1.7 expressed in HEK cells by automated patchXpress electrophysiology method; format: cell-based; settings: HEK293
[16] = target: Adenosine receptor A1 (Homo sapiens) (UniProt P30542); assay: Agonist activity at recombinant human adenosine A1 receptor expressed in mouse BA/F3 cells assessed as increase in calcium flux at 10 uM by spectrophotometric method relative to control; format: functional, cell-based
[17] = target: D(1A) dopamine receptor (Homo sapiens) (UniProt P21728); assay: Agonist activity at recombinant human D1 receptor expressed in CHOK1 cells assessed as increase in cAMP accumulation at 10 uM after 30 mins by HTRF assay relative to control; format: functional, cell-based
Sequence of D(1A) dopamine receptor (Homo sapiens) (P21728 whole entry): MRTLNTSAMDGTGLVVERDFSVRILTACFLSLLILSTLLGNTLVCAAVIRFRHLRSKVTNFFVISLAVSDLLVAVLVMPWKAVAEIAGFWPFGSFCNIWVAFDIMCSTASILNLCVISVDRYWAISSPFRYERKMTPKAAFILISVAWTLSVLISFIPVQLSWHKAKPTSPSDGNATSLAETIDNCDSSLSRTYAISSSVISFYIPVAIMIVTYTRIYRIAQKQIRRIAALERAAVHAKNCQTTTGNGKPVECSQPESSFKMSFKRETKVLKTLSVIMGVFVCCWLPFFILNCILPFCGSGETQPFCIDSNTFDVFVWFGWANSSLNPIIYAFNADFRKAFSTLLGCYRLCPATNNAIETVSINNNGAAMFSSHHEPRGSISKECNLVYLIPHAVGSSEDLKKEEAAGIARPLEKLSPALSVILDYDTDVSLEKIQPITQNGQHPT

[18] = target: Muscarinic acetylcholine receptor M3 (Homo sapiens) (UniProt P20309); assay: Agonist activity at human M3 receptor expressed in CHOK1 cells assessed as increase in calcium flux at 10 uM by fluorimetric method relative to control; format: functional, cell-based
[19] = target: Delta-type opioid receptor (Homo sapiens) (UniProt P41143); assay: Agonist activity at human DOR expressed in Chem1 cells assessed as increase in calcium flux at 10 uM by fluorimetric method relative to control; format: functional, cell-based
[20] = target: Mu-type opioid receptor (Homo sapiens) (UniProt P35372); assay: Agonist activity at recombinant human MOR expressed in CHOK1 cells assessed as increase in cAMP accumulation at 10 uM measured after 10 mins by HTRF assay relative to control; format: functional, cell-based
Sequence of Mu-type opioid receptor (Homo sapiens) (P35372 whole entry): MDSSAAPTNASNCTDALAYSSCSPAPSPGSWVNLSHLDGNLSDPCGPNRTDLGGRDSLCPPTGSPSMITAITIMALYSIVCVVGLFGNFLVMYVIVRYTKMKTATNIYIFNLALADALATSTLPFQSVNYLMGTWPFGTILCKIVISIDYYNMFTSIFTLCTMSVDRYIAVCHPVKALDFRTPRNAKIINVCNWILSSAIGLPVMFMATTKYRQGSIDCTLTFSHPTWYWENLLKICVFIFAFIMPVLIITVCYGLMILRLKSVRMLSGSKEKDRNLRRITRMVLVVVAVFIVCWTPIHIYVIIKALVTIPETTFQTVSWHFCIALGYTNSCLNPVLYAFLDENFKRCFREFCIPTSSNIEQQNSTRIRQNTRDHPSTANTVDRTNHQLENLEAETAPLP

[21] = target: 5-hydroxytryptamine receptor 1A (Homo sapiens) (UniProt P08908); assay: Agonist activity at human 5-HT1A receptor expressed in mouse BA/F3 cells assessed as increase in calcium flux at 10 uM by fluorimetric method relative to control; format: functional, cell-based
[22] = target: Muscarinic acetylcholine receptor M2 (Homo sapiens) (UniProt P08172); assay: Antagonist activity at recombinant human M2 receptor expressed in CHOK1 cells assessed as inhibition of acetylcholine-induced cAMP accumulation at 10 uM measured after 10 mins by HTRF assay relative to control; format: functional, cell-based
Homo sapiens = species: Homo sapiens; assay: Inhibition of neuronal type nAChR (unknown origin) at 10 uM by radioligand binding assay relative to control
[23] = target: 3',5'-cyclic-AMP phosphodiesterase 4D (Homo sapiens) (UniProt Q08499); assay: Inhibition of recombinant human PDE4D2 at 10 uM using [3H]cAMP as substrate measured after 20 mins by scintillation counting method relative to control
[24] = target: Glucocorticoid receptor (Homo sapiens) (UniProt P04150); assay: Displacement of [3H]dexamethasone from human glucocorticoid receptor at 10 uM after 360 mins by scintillation counting method
[25] = target: T1, Alpha-1A adrenergic receptor (Homo sapiens) (UniProt P35348); assay: Displacement of [3H]prazosin from recombinant human alpha1a receptor at 10 uM after 60 mins by scintillation counting method
T1 sequence (whole entry): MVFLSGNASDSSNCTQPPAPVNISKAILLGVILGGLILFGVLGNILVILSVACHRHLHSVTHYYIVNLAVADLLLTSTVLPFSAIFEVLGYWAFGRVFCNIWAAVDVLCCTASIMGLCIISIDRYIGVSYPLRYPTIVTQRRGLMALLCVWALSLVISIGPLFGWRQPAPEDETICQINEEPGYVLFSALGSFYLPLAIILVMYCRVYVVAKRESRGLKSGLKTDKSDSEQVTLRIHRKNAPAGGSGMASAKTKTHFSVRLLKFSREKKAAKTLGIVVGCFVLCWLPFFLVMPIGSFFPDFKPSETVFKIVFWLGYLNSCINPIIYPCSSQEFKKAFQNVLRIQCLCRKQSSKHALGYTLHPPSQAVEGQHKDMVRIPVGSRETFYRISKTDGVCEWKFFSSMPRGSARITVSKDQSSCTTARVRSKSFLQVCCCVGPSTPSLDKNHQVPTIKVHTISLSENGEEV

[26] = target: Beta-2 adrenergic receptor (Homo sapiens) (UniProt P07550); assay: Displacement of [3H](-)CGP12177 from recombinant human beta2 receptor at 10 uM after 120 mins by scintillation counting method
[27] = target: Histamine H1 receptor (Homo sapiens) (UniProt P35367); assay: Displacement of [3H]pyrilamine from recombinant human H1 receptor at 10 uM after 60 mins by scintillation counting method
Sequence of Histamine H1 receptor (Homo sapiens) (P35367 whole entry): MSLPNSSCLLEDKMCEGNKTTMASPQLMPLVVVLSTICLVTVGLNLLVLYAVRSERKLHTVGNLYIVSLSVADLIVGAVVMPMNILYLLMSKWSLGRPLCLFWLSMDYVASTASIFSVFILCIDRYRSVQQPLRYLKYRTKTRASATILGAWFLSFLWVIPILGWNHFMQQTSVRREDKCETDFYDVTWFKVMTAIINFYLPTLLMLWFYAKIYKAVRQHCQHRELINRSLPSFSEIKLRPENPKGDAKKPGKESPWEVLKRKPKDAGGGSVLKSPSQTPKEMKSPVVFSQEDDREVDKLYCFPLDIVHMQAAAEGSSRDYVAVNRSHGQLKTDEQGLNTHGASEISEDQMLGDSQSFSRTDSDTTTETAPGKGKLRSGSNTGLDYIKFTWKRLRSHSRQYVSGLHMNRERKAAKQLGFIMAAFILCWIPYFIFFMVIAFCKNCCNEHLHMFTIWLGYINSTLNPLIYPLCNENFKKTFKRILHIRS

[28] = target: Mu-type opioid receptor (Homo sapiens) (UniProt P35372); assay: Displacement of [3H]DAMGO from recombinant human MOR at 10 uM after 120 mins by scintillation counting method
Adenosine receptor A1 = Adenosine receptor A1 (Homo sapiens, UniProt P30542); assay: Agonist activity at recombinant human adenosine A1 receptor expressed in mouse BA/F3 cells assessed as increase in calcium flux by spectrophotometric method; format: functional, cell-based

Sequence of Sodium-dependent serotonin transporter (Homo sapiens) (P31645 whole entry, looked up): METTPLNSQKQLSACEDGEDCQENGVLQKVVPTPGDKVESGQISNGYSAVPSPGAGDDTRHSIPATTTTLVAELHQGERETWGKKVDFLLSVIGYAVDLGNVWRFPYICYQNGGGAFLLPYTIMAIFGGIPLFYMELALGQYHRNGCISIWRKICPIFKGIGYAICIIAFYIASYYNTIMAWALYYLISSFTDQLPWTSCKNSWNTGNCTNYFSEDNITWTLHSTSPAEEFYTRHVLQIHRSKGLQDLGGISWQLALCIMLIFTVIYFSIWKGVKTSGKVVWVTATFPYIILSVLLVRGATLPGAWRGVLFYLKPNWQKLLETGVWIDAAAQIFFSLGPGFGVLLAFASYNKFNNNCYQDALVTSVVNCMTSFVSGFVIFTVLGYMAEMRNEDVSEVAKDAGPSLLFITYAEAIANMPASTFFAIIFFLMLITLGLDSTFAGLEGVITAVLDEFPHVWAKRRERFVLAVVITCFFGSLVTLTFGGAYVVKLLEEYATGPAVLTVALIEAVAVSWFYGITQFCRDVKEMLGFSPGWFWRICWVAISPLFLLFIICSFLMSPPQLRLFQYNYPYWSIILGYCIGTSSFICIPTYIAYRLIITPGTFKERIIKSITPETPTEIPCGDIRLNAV

Compound: N#Cc1cc(S(=O)(=O)Nc2ncns2)ccc1Oc1ccc(-c2cccc(C(F)(F)F)c2)cc1-c1ccnc(CNCCC2CCNCC2)c1
- inhibition (Rattus norvegicus): 5%
- inhibition [1]: 40%
- solubility [2]: > 1840 µg/mL
- IC50 [3]: 1450 nM
- IC50 [4]: 10000 to 26000 nM
- Vd [5]: 0.46 L/kg
- CL renal at 0.5 h [6]: 0.0012 mL/min/kg
- half-life [7]: 3.42 min
- clearance [8]: 59.8 mL/min/kg
- IC50 (Cytochrome P450 2C9): 3750 nM
- IC50 (Cytochrome P450 1A2): > 30000 nM
- IC50 (Cytochrome P450 3A4): 1150 nM
- fraction unbound [9]: 0.00374
- hepatocyte CLint [10]: < 3 µL/min/1e6 cells
- hepatocyte CLint [11]: < 6 µL/min/1e6 cells
- microsomal CLint [12]: < 18.1 µL/min/mg
- IC50 [13]: 5.01 nM
- IC50 [14]: > 10000 nM
- IC50 [15]: < 0.03 nM
- Activity [16]: 107%
- Activity [17]: 6%
- Activity [18]: 8%
- Activity [19]: -49%
- Activity [20]: 21%
- Activity [21]: -34%
- inhibition [22]: 24%
- inhibition (Homo sapiens): 34%
- inhibition [23]: -8%
- inhibition [24]: 36.1%
- inhibition [25]: -4%
- inhibition [26]: 4%
- inhibition [27]: 29%
- inhibition [28]: 46%
- EC50 (Adenosine receptor A1): 1430 nM
